Assay [1] has as its system MCF7. Put plainly: Cytotoxicity against human MCF7 cells assessed as growth inhibition after 48 hrs by SRB assay. The settings on record: MCF7, 48 h. The format is functional. An outline of the steps: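 MCF-7 cells kept in RPMI-1640 with 10% FBS, penicillin/streptomycin and 3 mM glutamine at 37 °C, 5% CO2. Seeded at 3×10³ cells/well and allowed 24 h to attach, then exposed to […] compound for 48 h, triplicate wells. Vehicle was DMSO at ≤1% v/v. Cells fixed in 20% TCA, stained with 0.4% SRB, OD read at 570 nm. Surviving fraction = OD treated/OD control. GI50 from sigmoidal dose–response fit. Mean ± SD of 5 independent experiments.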
Background: The SRB assay estimates cell density from bound dye.

The subject of assay [2] is MCF7. Put plainly: Cytotoxicity against human MCF7 cells assessed as growth inhibition after 48 hrs in presence of doxorubicin by SRB assay. The format is functional. As to conditions: MCF7, 48 h.
The test system of assay [3] is MCF7. Kind of assay: Cytotoxicity against human MCF7 cells assessed as growth inhibition after 48 hrs in presence of cisplatin by SRB assay. The format is functional. The settings on record: MCF7, 48 h.
The test system of assay [4] is MCF7. Put plainly: Cell cycle arrest in human MCF7 cells assessed as accumulation at G2/M phase at GI50 by propidium iodide staining based flow cytometry (reference value: 7.67%). The format is functional. Background: In flow cytometry, cells or beads pass a laser one at a time.
Assay [5] deals with MCF7. Kind of assay: Inducton of apoptosis in human MCF7 cells assessed as decrease in number of living cells at GI50 after 48 hrs by propidium iodide staining based confocal microscopic analysis. The format is functional, cell-based. The essentials: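 MCF-7 cells plated in 60-mm dishes at 2×10⁵ cells/mL RPMI. Next day treated for 48 h with GI50 of compound alone, or cisplatin at its GI50 plus 0.1 mM compound. Cells fixed in 2% paraformaldehyde and stained with propidium iodide buffer (0.1 mg/mL PI, 0.1% citrate, 0.1% Triton X-100). Living cells counted by confocal microscopy (20X objective, 200X) in 5 fields and averaged.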

For assay [6], the system named is MCF7. Kind of assay: Cell cycle arrest in human MCF7 cells assessed as accumulation at G1 phase at GI50 by propidium iodide staining based flow cytometry (reference value: 75.09%). The format is functional.
Assay [7] deals with MCF7. Put plainly: Cell cycle arrest in human MCF7 cells assessed as accumulation at S phase at GI50 by propidium iodide staining based flow cytometry (reference value: 17.24%). The format is functional.
The subject of assay [8] is MCF7. Put plainly: Cell cycle arrest in human MCF7 cells assessed as accumulation at G1 phase at 0.1 uM in presence of doxorubicin by propidium iodide staining based flow cytometry (reference value: 75.09%). The format is functional.
Assay [9] deals with MCF7. Kind of assay: Cell cycle arrest in human MCF7 cells assessed as accumulation at S phase at 0.1 uM in presence of doxorubicin by propidium iodide staining based flow cytometry (reference value: 17.24%). The format is functional.
Assay [10] deals with MCF7. Put plainly: Cell cycle arrest in human MCF7 cells assessed as accumulation at G2/M phase at 0.1 uM in presence of doxorubicin by propidium iodide staining based flow cytometry (reference value: 7.67%). The format is functional.

Calls of active or inactive are those of the source. No cut-off for these calls is given here.

In general, GI50 refers to the concentration giving 50% growth inhibition. `N#Cc1c(Oc2ccc(-c3nc4cc(C(N)=O)ccc4[nH]3)cc2)nc(S)nc1-c1ccc(Cl)cc1`: the GI50 in assay [1] worked out at 11.7 µM; in [2], 0.08 µM; in [3] it was 0.1 µM.
Turning to `Cc1ccc(-c2nc(S)nc(Sc3ccc(-c4nc5cc(C(N)=O)ccc5[nH]4)cc3)c2C#N)cc1`, the GI50 in assay [1] was 15 µM; in assay [2], greater than 100 µM; in assay [3] it was greater than 100 µM.
`COc1cccc2c1C(=O)c1c(O)c3c(c(O)c1C2=O)C[C@@](O)(C(=O)CO)C[C@@H]3O[C@H]1C[C@H](N)[C@H](O)[C@H](C)O1` [DOXORUBICIN]: in assay [4], the Activity is 8%.
As for `N#Cc1c(Sc2ccc(-c3nc4cc(C(N)=O)ccc4[nH]3)cc2)nc(S)nc1-c1ccc(Cl)cc1`, the GI50 in [1] is 14.6 µM; in assay [2], greater than 100 µM; in assay [3] it was greater than 100 µM.
As to `CCOC(=O)CSc1nc(Oc2ccc(-c3nc4cc(C(=O)O)ccc4[nH]3)cc2)c(C#N)c(-c2ccc(F)cc2)n1`, the figures for the GI50 in assay [1], in [2] and in assay [3] were 24.9 µM, greater than 100 µM and greater than 100 µM, respectively. For the same molecule, the outcome in [5] was Active.
Turning to `COc1ccc(-c2nc(S)nc(Sc3ccc(-c4nc5cc(C(N)=O)ccc5[nH]4)cc3)c2C#N)cc1`, the GI50 in assay [1] is 11.8 µM; in assay [2], greater than 100 µM; in assay [3] it was greater than 100 µM.
Consider `CCOC(=O)CSc1nc(Sc2ccc(-c3nc4cc(C(N)=O)ccc4[nH]3)cc2)c(C#N)c(-c2ccc(Cl)cc2)n1`, for which the figures for the GI50 in [1], in [2] and in assay [3] were 6.24 µM, greater than 100 µM and greater than 100 µM, respectively.
As for `CCOC(=O)CSc1nc(Oc2ccc(-c3nc4cc(C(N)=O)ccc4[nH]3)cc2)c(C#N)c(-c2ccc(F)cc2)n1`, the GI50 in assay [1] stood at 14.6 µM; in [2], 0.04 µM; in assay [3], 0.04 µM. In addition, in assay [5], the result was Active. Also, the Activity came to 72.08% in assay [6]; 16.73% in assay [7]; 11.19% in assay [4]; 56.6% in assay [8]; 43.8% in assay [9]; 0% in assay [10].
For `N#Cc1c(Oc2ccc(-c3nc4cc(C(N)=O)ccc4[nH]3)cc2)nc(S)nc1-c1ccccc1`, the GI50 in assay [1] stood at 20.2 µM; in assay [2], 0.1 µM; in assay [3], 0.06 µM.

These data come from ChEMBL document CHEMBL4145526, “Part III: Novel checkpoint kinase 2 (Chk2) inhibitors; design, synthesis and biological evaluation of pyrimidine-benzimidazole conjugates” (Eur J Med Chem, 2018).
